Activity calls are given as the source filed them. No cut-off for these calls is given here.
Legend:
Intestine = assay: Drug metabolism in Sprague-Dawley rat intestine assessed as nicotinuric acid formation at 300 mg/kg, qd administered through oral gavage for 7 days measured 2 hrs post last dose by LC/MS/MS analysis; assay type: ADME, organism-based; conditions: in vivo
Plasma [1] = assay: Drug metabolism in Sprague-Dawley rat plasma assessed as niacin linker metabolite N-(2-aminoethyl)nicotinamide formation at 300 mg/kg, qd administered through oral gavage for 7 days measured 2 hrs post last dose by LC/MS/MS analysis; assay type: ADME, organism-based; conditions: in vivo
Liver [2] = assay: Drug metabolism in Sprague-Dawley rat liver assessed as niacin linker metabolite N-(2-aminoethyl)nicotinamide formation at 300 mg/kg, qd administered through oral gavage for 7 days measured 2 hrs post last dose by LC/MS/MS analysis; assay type: ADME, organism-based; conditions: in vivo
Rattus norvegicus [3] = assay: Cmax in jugular vein cannulated Sprague-Dawley rat assessed as N-(2-aminoethyl)nicotinamide at 30 mg/kg, po measured up to 140 mins; assay type: ADME, organism-based; parameters: dose 30 mg/kg, route oral; conditions: in vivo
How it was run: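 Sprague Dawley rats surgically fitted with indwelling jugular vein and portal vein cannulas; oral dosing, then serial blood draws from both portal and jugular veins at 10, 20, 40 min and 1, 2, 4, 6 hr post dose; plasma analysed for parent and metabolites by LC/MS/MS.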

Mus musculus [4] = assay: Inhibition of PCSK9 levels in po dosed ApoE*3-Leiden mouse plasma administered for 16 weeks; assay type: functional, organism-based
How it was run: (§1)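 Transgenic ApoE*3-Leiden mice on high-cholesterol Western-type diet dosed over 16 weeks; plasma PCSK9, total cholesterol, triglycerides and lipoprotein profile (VLDL, LDL) assessed at study end.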

Mus musculus [5] = assay: Inhibition of triglyceride levels in po dosed ApoE*3-Leiden mouse plasma administered for 16 weeks; assay type: functional, organism-based; how it was run: as §1
[6] = target: T1, Fatty-acid amide hydrolase 1 (Homo sapiens, UniProt O00519); assay: Drug metabolism assessed as human recombinant N-terminal FLAG/C-terminal His-tagged FAAH1 (32 to 579 residues)-mediated compound hydrolysis by measuring release of EPA at 25 uM after 2 hrs by LC/MS-MS analysis in presence of PF-3845; assay type: ADME
T1 sequence (O00519 whole entry): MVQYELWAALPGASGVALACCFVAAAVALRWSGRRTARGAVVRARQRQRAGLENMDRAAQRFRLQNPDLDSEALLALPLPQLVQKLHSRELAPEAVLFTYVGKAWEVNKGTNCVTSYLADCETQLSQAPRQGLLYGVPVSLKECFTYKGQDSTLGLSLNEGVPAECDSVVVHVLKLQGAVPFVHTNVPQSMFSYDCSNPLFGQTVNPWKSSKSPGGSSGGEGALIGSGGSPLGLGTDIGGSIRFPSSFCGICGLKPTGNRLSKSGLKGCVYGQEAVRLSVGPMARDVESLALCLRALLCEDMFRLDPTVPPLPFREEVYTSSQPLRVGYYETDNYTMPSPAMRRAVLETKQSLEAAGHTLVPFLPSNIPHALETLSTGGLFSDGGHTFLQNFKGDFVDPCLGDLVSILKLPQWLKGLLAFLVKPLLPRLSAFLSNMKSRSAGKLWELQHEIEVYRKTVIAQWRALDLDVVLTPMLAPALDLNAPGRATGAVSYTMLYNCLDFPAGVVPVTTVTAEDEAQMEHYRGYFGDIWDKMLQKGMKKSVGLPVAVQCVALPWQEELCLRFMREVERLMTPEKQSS

Rattus norvegicus [7] = assay: AUClast in Sprague-Dawley rat assessed as salicylate-linker metabolite N-(2-aminoethyl)-2-hydroxy-benzamide at 300 mg/kg, po measured up to 24 hrs post dose; assay type: ADME, organism-based; parameters: time < 24 hr, dose 300 mg/kg, route oral; conditions: in vivo
How it was run: (§2)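 Single oral dose of 300 mg/kg to Sprague Dawley rats. Plasma collected at 0, 0.5, 1, 2, 4, 8 and 24 hr. Analytes were the parent, the salicylate-linker and linker-DHA metabolites, salicylic acid and salicyluric acid; Cmax and AUClast derived.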

Brain [8] = assay: Drug metabolism in Sprague-Dawley rat brain assessed as salicylic acid formation at 300 mg/kg, po administered for 7 days measured 4 hrs post dose on day 7; assay type: ADME, organism-based; conditions: in vivo
How it was run: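 Male Sprague Dawley rats, groups of 4, dosed orally at 300 mg/kg once daily for 14 days. Animals killed on days 1, 3, 7 and 14, with plasma, brain, epididymal fat, liver and muscle taken 4 hr after dosing. Parent, salicylic acid and salicyluric acid were measured.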

Plasma [9] = assay: Drug metabolism in Sprague-Dawley rat plasma assessed as N-(2-aminoethyl)-2-hydroxy-benzamide formation at 300 mg/kg, po measured up to 24 hrs post dose; assay type: ADME, organism-based; conditions: in vivo; how it was run: as §2
[10] = Drug metabolism in Sprague-Dawley rat epididymal fat assessed as salicylic acid formation at 300 mg/kg, po administered for 14 days followed by 7 day washout cycle measured on day 21; assay type: ADME, organism-based, Epididymal fat pad; conditions: in vivo
Liver [11] = assay: Drug metabolism in Sprague-Dawley rat liver assessed as salicylic acid formation at 300 mg/kg, po administered for 14 days followed by 7 day washout cycle measured on day 21; assay type: ADME, organism-based; conditions: in vivo
Brain [12] = assay: Drug uptake in Sprague-Dawley rat brain at 300 mg/kg, po administered for 14 days measured 4 hrs post dose on day 1, 3, 7 and 14; conditions: in vivo

AUClast (Rattus norvegicus [7]) [ng·h/mL] | Drug metabolism (Brain [8]) [ng/g] | Drug metabolism (Plasma [9]) | Drug metabolism [10] | Drug metabolism (Liver [11]) | Drug uptake (Brain [12]) | SMILES | Drug metabolism (Intestine) [ng/g] | Drug metabolism (Plasma [1]) [ng/mL] | Drug metabolism (Liver [2]) [ng/g] | Cmax (Rattus norvegicus [3]) [ng/mL] | inhibition (Mus musculus [4]) | inhibition (Mus musculus [5]) | Drug metabolism [6]
– | – | – | – | – | – | CC/C=C\C/C=C\C/C=C\C/C=C\C/C=C\CCCC(=O)NCCNC(=O)c1cccnc1 | 1387 | 2296 | 10910 | 336 | Active | Active | metabolite_notdetected
2611 | 53.32 | metabolite_detected | metabolite_notdetected | metabolite_notdetected | Not Active | CC/C=C\C/C=C\C/C=C\C/C=C\C/C=C\C/C=C\CCC(=O)NCCNC(=O)c1ccccc1O [EDASALONEXENT] | – | – | – | – | – | – | –

Source: ChEMBL document CHEMBL3785029, “Synthesis and Characterization of Fatty Acid Conjugates of Niacin and Salicylic Acid” (J Med Chem, 2016)
